Active and inactive are the calls of the source. The rule behind the calls is not given here.
How the values were obtained:
Mus musculus [1] = experiment: Antinociceptive activity in mouse by hot plate assay at 1 mg/kg, sc after 5 mins; type: functional; conditions: route subcutaneous
How it was run: (§1)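 Mouse hot-plate at 55.0 °C in a 10-cm glass cylinder. Two control latencies were taken ≥10 min apart (normal 8-12 s), scored by jumping or paw licking. Mice were tested 5 min after sc injection. Response given as %MPE = (test - control)/(maximum - control) × 100.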

Rattus norvegicus [2] = experiment: Agonist activity on nicotine discrimination in rat at 3 mg/kg by lever press assay; type: functional
How it was run: (§2)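 Substitution tests were 15-min sessions starting 10 min after sc injection, with either lever reinforced. A rat was tested only if it made ≥80% injection-appropriate responses on the prior training day. Readouts: % nicotine-lever responding and response rate.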

Mus musculus [3] = organism: Mus musculus; experiment: Antagonist effect on nicotine-induced antinociceptive activity in mouse by hot plate assay; type: functional
Mus musculus [4] = organism: Mus musculus; experiment: Antagonist effect against nicotine-induced antinociceptive activity in mouse by tail flick assay; type: functional
Mus musculus [5] = experiment: Spontaneous activity in mouse at 5 mg/kg; type: functional
How it was run: (§3)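 Mice placed in individual photocell activity cages 5 min after sc injection (0.9% saline vehicle). Photocell beam interruptions were counted over the next 10 min.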

[6] = molecular target: Neuronal acetylcholine receptor; alpha4/beta2 (Rattus norvegicus, UniProt P09483+P12390); experiment: Displacement of [3H]epibatidine from alpha-4-beta-2 nACHR in rat cerebral cortex; type: tissue-based
Mus musculus [7] = experiment: Antinociceptive activity in mouse by tail flick assay at 1 mg/kg; type: functional
How it was run: (§4)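 Mouse tail-flick: tail exposed to a heat lamp and flick latency recorded. A control latency (2-4 s) was taken before treatment and a test latency after drug. Response given as %MPE = (test - control)/(maximum - control) × 100. ED50 with 95% confidence limits from unweighted least-squares linear regression.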

Mus musculus [8] = experiment: Hypothermia in mouse at 5 mg/kg; type: functional, organism-based; parameters: dose 5 mg/kg
How it was run: (§5)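 Rectal temperature in mice measured by thermistor probe inserted 24 mm, read just before and at several times after sc injection (saline vehicle). Readout is the before-after difference for each mouse; ambient temperature 21-24 °C.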

[9] = molecular target: T1, Neuronal acetylcholine receptor; alpha4/beta2 (Homo sapiens, UniProt P17787+P43681); experiment: Agonist activity at human alpha-4-beta-2 nACHR in SH-EP1 cells by patch-clamp assay at 10 uM; type: functional, cell-based
[10] = molecular target: Neuronal acetylcholine receptor subunit alpha-7 (Homo sapiens) (UniProt P36544); experiment: Displacement of [125I]iodoMLA from alpha-7 nACHR at 10 uM; conditions: Rattus norvegicus
Mus musculus [11] = experiment: Antinociceptive activity in mouse by tail flick assay at 10 ug administered intrathecally; type: functional, organism-based
How it was run: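 Tail-flick latency to a heat lamp in mice after intrathecal injection of 10 µg/mouse.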

[12] = molecular target: T2, Neuronal acetylcholine receptor; alpha3/beta4 (Rattus norvegicus) (UniProt P04757+P12392); experiment: Agonist activity at rat alpha3beta4 nACHR in HEK293 cells by patch-clamp assay at 10 uM; type: functional, cell-based
[13] = molecular target: T1, Neuronal acetylcholine receptor; alpha4/beta2; experiment: Antagonist activity at human alpha-4-beta-2 nACHR in SH-EP1 cells by patch-clamp assay at 10 uM; type: functional, cell-based; parameters: scale not given: the % may be the effect or the level left
[14] = molecular target: T2, Neuronal acetylcholine receptor; alpha3/beta4 (Rattus norvegicus); experiment: Antagonist activity at rat alpha-3-beta-4 nACHR in HEK293 cells by patch-clamp assay at 10 uM; type: functional, cell-based; parameters: scale not given: the % may be the effect or the level left
[15] = molecular target: T1, Neuronal acetylcholine receptor; alpha4/beta2; experiment: Activity at human alpha-4-beta-2 nACHR assessed as inhibition of ACh-induced current in SH-EP1 cells at 40 uM; type: functional, cell-based; parameters: scale not given: the % may be the effect or the level left
[16] = molecular target: T1, Neuronal acetylcholine receptor; alpha4/beta2; experiment: Intrinsic activity at human alpha-4-beta-2 nACHR in SH-EP1 cells relative to ACh; type: functional, cell-based
Rattus norvegicus [17] = experiment: Agonist activity on nicotine discrimination in rat at 0.56 mg/kg by lever press assay; type: functional; how it was run: as §2
Mus musculus [18] = experiment: Antagonist effect on nicotine-induced antinociceptive activity in mouse by hot plate assay at […]; type: functional; parameters: scale not given: the % may be the effect or the level left
Mus musculus [19] = experiment: Antagonist effect on nicotine-induced hypothermia in mouse at […]; type: functional; parameters: scale not given: the % may be the effect or the level left
Mus musculus [20] = organism: Mus musculus; experiment: Spontaneous activity in mouse; type: functional; how it was run: as §3
Mus musculus [21] = organism: Mus musculus; experiment: Hypothermia in mouse; type: functional; how it was run: as §5
Rattus norvegicus [22] = experiment: Antagonist activity on nicotine discrimination in rat at 0.3 mg/kg by lever press assay; type: functional; parameters: scale not given: the % may be the effect or the level left
How it was run: (§6)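 Pretreatment with the test dose sc was followed 10 min later by 0.4 mg/kg (-)-nicotine, then a 15-min test session. Readouts: % nicotine-lever responding and response rate.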

Mus musculus [23] = experiment: Antagonist effect on nicotine-induced antinociceptive activity in mouse by tail flick assay at […]; type: functional; parameters: scale not given: the % may be the effect or the level left
Mus musculus [24] = experiment: Antinociceptive activity in sc dosed mouse by hot plate assay after 5 mins
Mus musculus [25] = organism: Mus musculus; experiment: Antinociceptive activity in mouse by tail flick assay
Rattus norvegicus [26] = experiment: Antagonist activity on nicotine discrimination in rat at 3 mg/kg by lever press assay; type: functional; parameters: scale not given: the % may be the effect or the level left; how it was run: as §6
Mus musculus [27] = experiment: Antinociceptive activity in mouse by tail flick assay at 10 mg/kg; type: functional; how it was run: as §4
Mus musculus [28] = experiment: Antinociceptive activity in mouse by hot plate assay at 10 mg/kg, sc after 5 mins; type: functional; conditions: route subcutaneous; how it was run: as §1

Neuronal acetylcholine receptor; alpha4/beta2 (Rattus norvegicus, UniProt P09483+P12390), sequence (P09483 whole entry): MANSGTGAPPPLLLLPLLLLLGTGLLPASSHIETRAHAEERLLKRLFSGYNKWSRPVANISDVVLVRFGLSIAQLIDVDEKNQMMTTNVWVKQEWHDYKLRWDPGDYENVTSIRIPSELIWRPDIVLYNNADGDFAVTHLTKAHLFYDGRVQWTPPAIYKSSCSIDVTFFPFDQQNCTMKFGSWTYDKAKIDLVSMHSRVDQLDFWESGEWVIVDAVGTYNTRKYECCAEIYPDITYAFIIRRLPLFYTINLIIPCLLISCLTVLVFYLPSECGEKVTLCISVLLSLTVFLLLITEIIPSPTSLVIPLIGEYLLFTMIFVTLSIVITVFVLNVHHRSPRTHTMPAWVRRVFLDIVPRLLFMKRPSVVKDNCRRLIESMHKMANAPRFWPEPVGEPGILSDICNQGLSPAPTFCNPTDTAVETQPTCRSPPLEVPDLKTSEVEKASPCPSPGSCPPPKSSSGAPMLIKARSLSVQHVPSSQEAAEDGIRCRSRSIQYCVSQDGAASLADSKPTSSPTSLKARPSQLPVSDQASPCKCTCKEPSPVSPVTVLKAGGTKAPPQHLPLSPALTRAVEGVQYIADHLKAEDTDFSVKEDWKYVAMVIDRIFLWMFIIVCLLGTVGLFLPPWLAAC
Neuronal acetylcholine receptor; alpha4/beta2 (Rattus norvegicus, UniProt P09483+P12390), sequence (P12390 whole entry): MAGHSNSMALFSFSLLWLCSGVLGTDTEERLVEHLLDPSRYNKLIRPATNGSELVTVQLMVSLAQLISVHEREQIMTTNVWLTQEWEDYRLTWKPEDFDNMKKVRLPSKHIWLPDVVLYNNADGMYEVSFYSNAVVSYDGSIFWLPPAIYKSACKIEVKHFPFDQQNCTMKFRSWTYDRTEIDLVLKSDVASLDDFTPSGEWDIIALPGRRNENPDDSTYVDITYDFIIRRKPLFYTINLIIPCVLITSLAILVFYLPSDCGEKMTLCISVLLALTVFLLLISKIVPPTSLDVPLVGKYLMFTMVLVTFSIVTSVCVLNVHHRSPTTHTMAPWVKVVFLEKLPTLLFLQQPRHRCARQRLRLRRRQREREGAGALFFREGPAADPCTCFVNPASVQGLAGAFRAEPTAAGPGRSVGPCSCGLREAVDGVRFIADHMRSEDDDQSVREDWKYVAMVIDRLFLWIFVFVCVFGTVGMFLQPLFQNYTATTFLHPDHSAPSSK
Neuronal acetylcholine receptor subunit alpha-7 (Homo sapiens), sequence (P36544 whole entry): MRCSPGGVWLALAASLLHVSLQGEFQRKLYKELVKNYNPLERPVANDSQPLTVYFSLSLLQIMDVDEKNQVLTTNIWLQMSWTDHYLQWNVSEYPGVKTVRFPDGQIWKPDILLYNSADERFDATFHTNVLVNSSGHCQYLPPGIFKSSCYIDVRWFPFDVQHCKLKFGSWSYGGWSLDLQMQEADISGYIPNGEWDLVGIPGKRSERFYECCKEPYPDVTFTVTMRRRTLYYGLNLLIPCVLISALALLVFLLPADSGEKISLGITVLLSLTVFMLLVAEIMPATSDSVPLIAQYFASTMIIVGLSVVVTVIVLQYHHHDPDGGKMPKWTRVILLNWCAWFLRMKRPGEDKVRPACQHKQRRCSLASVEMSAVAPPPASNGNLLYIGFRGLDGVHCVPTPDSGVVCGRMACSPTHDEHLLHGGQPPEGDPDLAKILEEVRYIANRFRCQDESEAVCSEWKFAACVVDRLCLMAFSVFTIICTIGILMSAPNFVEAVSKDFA
T1 sequence (P17787 whole entry): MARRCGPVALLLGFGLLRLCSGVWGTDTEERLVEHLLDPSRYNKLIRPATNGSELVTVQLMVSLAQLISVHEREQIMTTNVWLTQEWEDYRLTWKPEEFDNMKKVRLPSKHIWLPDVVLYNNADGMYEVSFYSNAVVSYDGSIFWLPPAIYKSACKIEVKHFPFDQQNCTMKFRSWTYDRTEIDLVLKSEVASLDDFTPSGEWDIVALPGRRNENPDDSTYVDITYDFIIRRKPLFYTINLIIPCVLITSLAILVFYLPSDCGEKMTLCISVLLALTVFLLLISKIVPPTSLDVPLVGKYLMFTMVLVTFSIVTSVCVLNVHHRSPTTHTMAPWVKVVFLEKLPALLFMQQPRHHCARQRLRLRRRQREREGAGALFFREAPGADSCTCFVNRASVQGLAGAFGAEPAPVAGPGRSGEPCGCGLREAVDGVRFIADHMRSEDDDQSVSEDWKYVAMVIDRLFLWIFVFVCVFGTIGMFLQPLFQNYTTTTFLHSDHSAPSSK
T1 sequence (P43681 whole entry): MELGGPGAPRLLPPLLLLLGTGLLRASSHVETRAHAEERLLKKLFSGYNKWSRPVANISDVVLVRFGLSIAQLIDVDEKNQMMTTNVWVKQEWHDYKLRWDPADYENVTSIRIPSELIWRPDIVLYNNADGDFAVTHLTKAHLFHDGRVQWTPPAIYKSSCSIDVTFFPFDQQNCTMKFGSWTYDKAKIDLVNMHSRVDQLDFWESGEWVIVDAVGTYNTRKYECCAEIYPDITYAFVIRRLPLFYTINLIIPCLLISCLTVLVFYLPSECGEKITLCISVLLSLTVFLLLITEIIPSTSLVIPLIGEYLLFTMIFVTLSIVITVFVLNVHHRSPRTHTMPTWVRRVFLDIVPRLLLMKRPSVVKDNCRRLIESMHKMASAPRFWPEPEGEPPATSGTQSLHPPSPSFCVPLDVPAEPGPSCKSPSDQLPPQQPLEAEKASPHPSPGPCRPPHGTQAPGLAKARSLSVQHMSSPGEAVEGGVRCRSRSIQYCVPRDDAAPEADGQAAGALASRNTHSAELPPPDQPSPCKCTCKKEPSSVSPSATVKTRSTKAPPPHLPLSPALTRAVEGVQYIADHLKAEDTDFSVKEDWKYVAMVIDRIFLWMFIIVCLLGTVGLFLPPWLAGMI

**Q.** How did the Activity (Mus musculus [1]) turn out when `c1cc2c(cn1)C1CCC(CC2)N1` (single isomer, unassigned; (-)) [listing 1 of 2 here] was run?
**A.** 2%

**Q.** What about the Activity (Rattus norvegicus [2]) of the same compound?
**A.** 23.8%

**Q.** And the AD50 (Mus musculus [3])?
**A.** 0.8 µg/kg

**Q.** What about the AD50 (Mus musculus [4]) of the same compound?
**A.** 0.07 µg/kg

**Q.** And the Activity (Mus musculus [5])?
**A.** 10%

**Q.** What about the Ki [6] of the same compound?
**A.** 350 nM

**Q.** What about the Activity (Mus musculus [7]) of the same compound?
**A.** 2%

**Q.** `c1cc2c(cn1)C1CCC(CC2)N1` (single isomer, unassigned; (-)) [listing 2 of 2 here] was tested. Which Activity (Mus musculus [8]) did it give?
**A.** Active

**Q.** What about the Activity [9] of the same compound?
**A.** 0%

**Q.** What about the inhibition [10] of the same compound?
**A.** 50%

**Q.** What about the Activity (Mus musculus [11]) of the same compound?
**A.** inactive

**Q.** What about the Activity [12] of the same compound?
**A.** 0.9%

**Q.** And the Activity [13]?
**A.** 89%

**Q.** And the Activity [14]?
**A.** 93%

**Q.** Which results are given for `c1cc2c(cn1)C1CCC(CC2)N1` (single isomer, unassigned; (+)) [listing 1 of 2 here]?
**A.** Activity [15]: 10%; Activity [9]: 28%; inhibition [10]: < 50%; Activity [16]: 17%; Activity (Mus musculus [11]): inactive; Activity [12]: 13%; Activity [13]: 117%; Activity [14]: 101%

**Q.** How did the Activity (Rattus norvegicus [17]) turn out when `c1cc2c(cn1)C1CCC(CC2)N1` (single isomer, unassigned; (+)) [listing 2 of 2 here] was run?
**A.** 44.5%

**Q.** And the Activity (Mus musculus [1])?
**A.** 8%

**Q.** And the Activity (Mus musculus [18])?
**A.** 5%

**Q.** And the Activity (Mus musculus [19])?
**A.** 0%

**Q.** And the EC50 [16]?
**A.** 5500 nM

**Q.** What about the ED50 (Mus musculus [20]) of the same compound?
**A.** 2000 µg/kg

**Q.** And the Ki [6]?
**A.** 1.29 nM

**Q.** And the ED50 (Mus musculus [21])?
**A.** 2900 µg/kg

**Q.** And the Activity (Mus musculus [7])?
**A.** 8%

**Q.** What about the Activity (Rattus norvegicus [22]) of the same compound?
**A.** 96%

**Q.** And the Activity (Mus musculus [23])?
**A.** 0%

**Q.** With `Clc1ccc([C@H]2C[C@@H]3CC[C@H]2N3)cn1` [(-)-EPIBATIDINE] as the compound, how does the ED50 (Mus musculus [24]) read?
**A.** 4 µg/kg

**Q.** And the ED50 (Mus musculus [25])?
**A.** 6 µg/kg

**Q.** What about the ED50 (Mus musculus [20]; Mus musculus, read-out: ED50) of the same compound?
**A.** 1 µg/kg

**Q.** What about the ED50 (Mus musculus [21]; Mus musculus, read-out: ED50) of the same compound?
**A.** 4 µg/kg

**Q.** Which ED50 (Mus musculus [24]) does the source give for `CN1CCC[C@H]1c1cccnc1` [NICOTINE] here?
**A.** 650 µg/kg

**Q.** And the ED50 (Mus musculus [25])?
**A.** 1300 µg/kg

**Q.** And the ED50 (Mus musculus [20]; Mus musculus, read-out: ED50)?
**A.** 500 µg/kg

**Q.** What about the ED50 (Mus musculus [21]; Mus musculus, read-out: ED50) of the same compound?
**A.** 1000 µg/kg

**Q.** What does the source list for `CN1CCC[C@@H]1c1cccnc1` [R-NICOTINE]?
**A.** ED50 (Mus musculus [24]): 3900 µg/kg; ED50 (Mus musculus [25]): 8000 µg/kg; ED50 (Mus musculus [20]; Mus musculus, read-out: ED50): 2900 µg/kg; ED50 (Mus musculus [21]; Mus musculus, read-out: ED50): 7600 µg/kg

**Q.** With `Clc1ccc([C@@H]2C[C@H]3CC[C@@H]2N3)cn1` [(+)-EPIBATIDINE] as the compound, how does the ED50 (Mus musculus [24]) read?
**A.** 4 µg/kg

**Q.** What about the ED50 (Mus musculus [25]) of the same compound?
**A.** 0.6 µg/kg

**Q.** And the ED50 (Mus musculus [20]; Mus musculus, read-out: ED50)?
**A.** 1 µg/kg

**Q.** And the ED50 (Mus musculus [21]; Mus musculus, read-out: ED50)?
**A.** 4 µg/kg

**Q.** Which Activity (Rattus norvegicus [2]) does the source give for `c1cc2c(cn1)C1CCC(CC2)N1` (racemic) here?
**A.** 17%

**Q.** And the AD50 (Mus musculus [3])?
**A.** 1000 µg/kg

**Q.** What about the Activity (Rattus norvegicus [26]) of the same compound?
**A.** 84%

**Q.** And the Activity (Mus musculus [27])?
**A.** 12%

**Q.** And the AD50 (Mus musculus [4])?
**A.** 5 µg/kg

**Q.** And the ED50 (Mus musculus [20]; Mus musculus, read-out: ED50)?
**A.** 2600 µg/kg

**Q.** And the Ki [6]?
**A.** 6.1 nM

**Q.** What about the Activity (Mus musculus [28]) of the same compound?
**A.** 2%

**Q.** What about the ED50 (Mus musculus [21]; Mus musculus, read-out: ED50) of the same compound?
**A.** 1600 µg/kg

Reference: ChEMBL document CHEMBL1148491, “Synthesis and pharmacological characterization of nicotinic acetylcholine receptor properties of (+)- and (-)-pyrido-[3,4-b]homotropanes” (J Med Chem, 2006)
